PRMT1 inh: PRMT1 (human) inhibition, primary screen | Q99873 | 370,000 compounds, 1.3% hits | inhibition, % at 2.79 µM | recombinant PRMT1, activity-based probe fluorescence polarization | AID 652257;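 active = inhibition above about 21% made by adding two undisclosed values, limit read from the data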
PAD4 inh: blocks human protein arginine deiminase 4 | Q9UM07 | recombinant PAD4, RCA probe fluorescence polarization | inhibition, % at 6.36 µM | 330,000 compounds, 0.41% hits;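 active = percent inhibition above a cutoff equal to the mean of all tested compounds plus 3 SD, cut at about 15% in these data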;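 note: 0% = PAD4 with RCA probe and DMSO and 100% = probe without PAD4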
eLon inh: inhibits E. coli Lon protease; inhibition, % at 7.94 µM; AID 602123; purified E. coli Lon protease, fluorescence polarization; 360,000 compounds, 0.42% hits; P0A9M0; in the data active = inhibition above about 13%, passing the limit was not always enough;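 note: 0% = enzyme with probe and DMSO and 100% = no enzyme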
Target sequence (P0A9M0 whole entry, looked up): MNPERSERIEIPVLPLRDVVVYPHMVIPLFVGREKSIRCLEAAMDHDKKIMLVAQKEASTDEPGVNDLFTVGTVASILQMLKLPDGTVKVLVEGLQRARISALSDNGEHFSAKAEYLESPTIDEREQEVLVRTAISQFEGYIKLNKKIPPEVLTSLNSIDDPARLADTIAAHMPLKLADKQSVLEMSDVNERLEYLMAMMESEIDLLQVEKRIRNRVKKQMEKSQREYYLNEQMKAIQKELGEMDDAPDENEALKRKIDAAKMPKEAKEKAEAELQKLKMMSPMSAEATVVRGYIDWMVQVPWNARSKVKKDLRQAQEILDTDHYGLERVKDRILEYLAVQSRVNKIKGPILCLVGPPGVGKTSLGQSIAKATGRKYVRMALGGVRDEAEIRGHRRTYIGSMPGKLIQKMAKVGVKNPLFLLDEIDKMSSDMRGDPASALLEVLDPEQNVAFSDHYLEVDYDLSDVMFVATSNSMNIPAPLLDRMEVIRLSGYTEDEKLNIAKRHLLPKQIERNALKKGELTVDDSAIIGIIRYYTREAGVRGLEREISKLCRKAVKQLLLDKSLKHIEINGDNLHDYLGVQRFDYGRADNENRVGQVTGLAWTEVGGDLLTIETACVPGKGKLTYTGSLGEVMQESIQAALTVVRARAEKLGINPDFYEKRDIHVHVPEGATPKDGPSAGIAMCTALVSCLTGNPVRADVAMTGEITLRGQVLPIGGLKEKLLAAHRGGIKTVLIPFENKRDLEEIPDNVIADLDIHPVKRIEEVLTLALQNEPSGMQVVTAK
GSTO1 inh: blocks human GSTO1 in RBBP9 counter-screen. P78417. recombinant GSTO1, activity-based probe fluorescence polarization. inhibition, % at 5.96 µM. 300,000 compounds, 1.1% hits;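 active = inhibition above the campaign mean inhibition plus 3 SD, cut at about 35% in these data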;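 note: 0% = GSTO1-1 with DMSO and 100% = wells lacking GSTO1-1 enzyme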
TDP2 absorb: blocks human TDP2 phosphodiesterase activity. O95551. recombinant TDP2, T5PNP hydrolysis, p-nitrophenol absorbance 415 nm. inhibition, % at 12.8 µM. 370,000 compounds, 0.34% hits. AID 720702;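 active = inhibition above the mean of all tested compounds plus 3 SD, set per campaign, cut at about 25% in these data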;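 note: 0% = DMSO with enzyme and 100% = buffer with substrate but no TDP2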
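Assay system: Recombinant human TDP2 | Quantity: 120 nM TDP2 per well | Incubation: 2 h at 37 °C | Signal: Epi absorbance | Evaluation: Percent inhibition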
PAD4 confirm: PAD4 (human) inhibition, confirmed. shares compounds with PAD4 inh. recombinant PAD4, RCA probe fluorescence polarization. inhibition, % at 6.36 µM. 1,200 compounds, 28% hits. AID 488796;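 active = mean inhibition across replicates above the hit cutoff set by the earlier primary screen, cut at about 15% in these data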;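 note: inhibitors block active-site labeling by the probe so polarization falls; 0% = PAD4 with probe and DMSO and 100% = probe without PAD4 enzyme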
Numbers without * were called inactive. Most compounds without a hit are left out; they make up all but 2.5% or so of the library.

Screening O=S(c1ccc2ccccc2c1)c1cnns1 (stereo unspecified) returned PRMT1 inh 6, PAD4 inh 19*, eLon inh 0, GSTO1 inh 29, TDP2 absorb 0 and PAD4 confirm 19*.
Oc1ccc(/C=N/N2CCN(C3c4ccccc4-c4ccccc43)CC2)cc1 was read as PRMT1 inh -2, PAD4 inh 1, eLon inh -3, GSTO1 inh 0 and TDP2 absorb 4.
`COc1ccc(N=C2NC(=O)S/C2=C\c2ccc(N(C)C)cc2)cc1` gave PRMT1 inh 0, PAD4 inh 36*, eLon inh -88, GSTO1 inh 10, TDP2 absorb 4 and PAD4 confirm 47*.
For COc1ccccc1C(=O)Nc1nc(-c2ccc(S(=O)(=O)N3CCOCC3)cc2)cs1 the results were PRMT1 inh 3, PAD4 inh 40*, eLon inh 3, GSTO1 inh -32, TDP2 absorb -1 and PAD4 confirm 41*.
CC1SC(=S)N(c2ccc(N(C)C)cc2)C1=O (stereo unspecified) was read as PRMT1 inh 9, PAD4 inh 15*, eLon inh -6, GSTO1 inh 15, TDP2 absorb 24 and PAD4 confirm 3.
CS(=O)(=O)N[C@@H]1C[C@@H]2O[C@@H](CO)CC[C@@H]2O[C@@H]1CCc1ccc(-c2ccccc2F)cc1 was read as PRMT1 inh -2 and TDP2 absorb -1.
`COc1cccc2[nH]c(C(=O)NN)c(N)c12` gave PRMT1 inh -2, PAD4 inh -12, eLon inh 6, GSTO1 inh 16 and TDP2 absorb 19.
Screening O=S(=O)(CC1NCc2cc(F)ccc21)NCc1ccccc1 (stereo unspecified) returned PRMT1 inh -1 and TDP2 absorb 9.
CN(C(=O)[C@H]1O[C@@H](n2cnc(C(N)=O)n2)[C@H](O)[C@@H]1O)c1ccccc1 was read as PRMT1 inh -2 and TDP2 absorb -2.
For CNc1ccccc(-c2ccc3ccccc3n2)c1=O the results were PRMT1 inh 24*, PAD4 inh 20*, eLon inh 2, GSTO1 inh 23, TDP2 absorb 5 and PAD4 confirm 7.
COc1cc(C[C@@H](C)[C@@H](C)Cc2ccc(O)c(OC)c2)ccc1O was read as PRMT1 inh 2, PAD4 inh 2, eLon inh 2 and TDP2 absorb 6.
For O=S1(=O)C=CCN1Cc1cn(Cc2ccccc2)nn1 the results were PRMT1 inh -2 and TDP2 absorb 1.
For Nc1ccc(C(=O)Nc2nc3ccccc3s2)cc1 the results were PRMT1 inh 2, PAD4 inh 1, eLon inh -8, GSTO1 inh 0 and TDP2 absorb 10.
For COC(=O)CN1C(=O)N/C(=C/c2ccc(C)o2)C1=O the results were PRMT1 inh 56*, PAD4 inh 16*, eLon inh 12, GSTO1 inh 13, TDP2 absorb 6 and PAD4 confirm 2.
Screening Nn1c(SCC(=O)Nc2cccc3ccccc23)nnc1-c1n[nH]c2c1CCC2 returned PRMT1 inh -4 and TDP2 absorb 2.
Cc1cc(-c2nnc(SCC(=O)Nc3ccc(F)c(F)c3)n2N)n[nH]1 was read as PRMT1 inh 1, PAD4 inh 52*, eLon inh -4, GSTO1 inh -1, TDP2 absorb 8 and PAD4 confirm 5.
For O=C(COc1ccccc1F)N1CCN(S(=O)(=O)/C=C/c2ccccc2)CC1 the results were PRMT1 inh 1, PAD4 inh 56*, eLon inh 0, GSTO1 inh -1, TDP2 absorb 0 and PAD4 confirm 0.
`Cc1nn2c(nc1=O)SCC(c1ccccc1)=N2` gave PRMT1 inh 24*, PAD4 inh 18*, eLon inh -7, GSTO1 inh 9, TDP2 absorb -2 and PAD4 confirm -6.
`NC(=O)c1cc[n+](CC2=C(C(=O)O)N3C(=O)[C@@H](NC(=O)C(c4ccccc4)S(=O)(=O)[O-])[C@H]3SC2)cc1` (stereo partly specified) gave PAD4 inh -5, eLon inh 32 and GSTO1 inh 2.
O=C(N[C@H](Cc1ccccc1)C(=O)NCc1cccc2ccccc12)[C@H]1O[C@@H](n2ccc(=O)[nH]c2=O)[C@H](O)[C@@H]1O was read as PRMT1 inh 0 and TDP2 absorb 4.
CCN(CC(=O)Nc1ccccc1OC)C(=O)CSCC(=O)Nc1cccc(C)c1 was read as PRMT1 inh 1, eLon inh -3 and TDP2 absorb 2.
`CC(=O)Nc1cc[n+](CC(=O)c2cccc([N+](=O)[O-])c2)cc1` gave PRMT1 inh -4, PAD4 inh 1, eLon inh -15, GSTO1 inh -3 and TDP2 absorb -7.
Screening CCn1c(SC(C)C(=O)O)nc2sc3c(c2c1=O)CCC3 (stereo unspecified) returned PRMT1 inh 9, PAD4 inh 16*, eLon inh -2, GSTO1 inh 12, TDP2 absorb 1 and PAD4 confirm 5.
`COc1ccc(C(=O)CSc2cc(C)nc3nc(C)nn23)cc1OC` gave PRMT1 inh 2, PAD4 inh 28*, eLon inh -3, GSTO1 inh -2, TDP2 absorb 1 and PAD4 confirm 26*.
CCN1CC2=C(OC(N)=C(C#N)C2c2ccccc2)/C(=C\c2ccccc2)C1 (stereo unspecified) was read as PRMT1 inh 4, PAD4 inh 24*, eLon inh -11, GSTO1 inh 0, TDP2 absorb 3 and PAD4 confirm 19*.
`NC(=O)C1CCN(c2nc(-c3ccc(N)cc3)cs2)CC1` gave PRMT1 inh -2 and TDP2 absorb -3.
For CC1=NN(c2ccc(C)cc2C)C(=O)C1C(c1cccc(O)c1)C1C(=O)N(c2ccc(C)cc2C)N=C1C (stereo unspecified) the results were PRMT1 inh 4, PAD4 inh 40*, eLon inh 2, GSTO1 inh 55*, TDP2 absorb 71* and PAD4 confirm -1.
`FC(F)(F)Oc1ccccc1C(c1nnnn1Cc1ccccc1)N1CCN(C/C=C/c2ccccc2)CC1` (stereo unspecified) gave PRMT1 inh 2, eLon inh 1 and TDP2 absorb -3.
For O=C(CSC1=NCCS1)Nc1nc2ccccc2s1 the results were PRMT1 inh 42*, PAD4 inh 17*, eLon inh -1, GSTO1 inh -1, TDP2 absorb 13 and PAD4 confirm 10.
O=C(C1CCN(S(=O)(=O)c2ccc(Cl)cc2)CC1)N1CCC1 was read as PRMT1 inh -2, PAD4 inh -1, eLon inh -9, GSTO1 inh -5 and TDP2 absorb 14.
For CCN(CC)C(=O)CC[C@@H]1CC[C@]2(CCCN(Cc3cccc4ccccc34)C2)O1 the results were PRMT1 inh -3 and TDP2 absorb 2.

Screening data as filed in PubChem.
